Drawing on ChEMBL document CHEMBL1154465, “Structure-activity relationships in the acronycine and benzo[b]acronycine series: role of the pyran ring” (Eur J Med Chem, 2008), this text covers IC50 for 10 compounds.

Structures are written as SMILES.

One assay relates to L1210. Put plainly: Cytotoxicity against mouse L1210 cells after 48 hrs by microculture tetrazolium assay. Type of assay: functional, cell-based. To be noted: L1210, 48 h. A digest of the protocol: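 L1210 cells maintained in RPMI 1640 plus 10% fetal calf serum, 2 mM L-glutamine, penicillin, streptomycin and 10 mM HEPES (pH 7.4). Drug exposure at nine serial dilutions in triplicate for four doubling times (48 h). Microculture tetrazolium read-out; results given as IC50.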

Assay [1] can be described thus: Cytotoxicity against human KB3-1 cells after 96 hrs by microculture tetrazolium assay. Type of assay: functional, cell-based. To be noted: KB 3-1, 96 h. Summed up:
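KB-3-1 cells grown in DMEM with 10% fetal calf serum, 2 mM L-glutamine, penicillin, streptomycin and 10 mM HEPES (pH 7.4). Exposed to graded drug concentrations (nine serial dilutions, triplicate) for four doubling times (96 h). Viability read by microculture tetrazolium assay; IC50 reported.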

For orientation: IC50 means the concentration at which inhibition is half-maximal. A higher IC50 goes with weaker potency. In the assay on L1210, `COc1ccc2c(=O)c3ccccc3n(C)c2c1COC(C)=O` yielded an IC50 of 24 µM.

Regarding `COc1ccc2c(=O)c3cc4ccccc4cc3n(C)c2c1COC(C)=O`, the IC50 in assay [1] amounted to 7.9 µM; in the assay on L1210, 18.5 µM.

In the case of `COc1ccc2c(=O)c3cc4ccccc4cc3n(C)c2c1CO`, the IC50 was 22.5 µM in assay [1] and 34.6 µM in the assay on L1210.

The compound `COc1ccc2c(=O)c3ccccc3n(C)c2c1CO` displayed an IC50 in the assay on L1210 of 13.9 µM.

`COc1cc(OC)c2c(=O)c3ccccc3n(C)c2c1CO`: the results for the IC50 (in assay [1]; with L1210) were 34.1 µM and 23.9 µM, respectively.

For the compound `COc1cc(OC)c2c(=O)c3ccccc3n(C)c2c1COC(C)=O`, the IC50 was found to be 17.7 µM in assay [1] and 39.9 µM in the assay on L1210.

In assay [1], `COc1cc2c(c3c1c(=O)c1cc4ccccc4cc1n3C)[C@@H](OC(C)=O)[C@@H](OC(C)=O)C(C)(C)O2` (relative stereo) yielded an IC50 of 0.095 µM.

As to `COc1cc(OC(C)(C)CO)c(CO)c2c1c(=O)c1cc3ccccc3cc1n2C`, the values for the IC50 (in assay [1]; in the assay with L1210) were 26.2 µM and 1.3 µM, respectively.

Turning to `COc1cc(OC(C)(C)COC(C)=O)c(COC(C)=O)c2c1c(=O)c1cc3ccccc3cc1n2C`, the concentration for half-maximal inhibition (IC50) was 4.9 µM in assay [1] and 3 µM in the assay with L1210.

As for `COCc1c(OC)cc(OC)c2c(=O)c3ccccc3n(C)c12`, the IC50 in assay [1] was found to be 36.2 µM; in the assay with L1210, 51.7 µM.
